The source of these data is ChEMBL document CHEMBL1139204, “Synthesis and biological activity of 5-aza-ellipticine derivatives” (Bioorg Med Chem Lett, 2007).

The structures appear in SMILES notation. The source made the active and inactive calls. The calls are words filed in the database; no cut-off is given here.

In one assay the test system is HCT-116. The assay can be described thus: Growth inhibition of human HCT116 cells by MTT assay. The class given is functional, cell-based. The essentials:
(§1)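 MTT cytotoxicity assay in human colon adenocarcinoma HCT116 cells and murine NIH 3T3 fibroblast cells treated with the novel 5-aza-ellipticine derivatives; toxicity read by MTT reduction.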
On the technique in general: Formazan colour is commonly taken as a measure of viable cells.

Another assay deals with NIH3T3. Description: Growth inhibition of mouse NIH3T3 cells by MTT assay. Type of assay: cell-based. The method, boiled down: as §1
For the next assay, the species on record is Homo sapiens. Description: Inhibition of topoisomerase 2-mediated kDNA de-catenation. The essentials: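 Topoisomerase II decatenation of kinetoplast DNA (kDNA), run with a commercial kit following the manufacturer's recommended procedure. Decatenation depends on topo II double-strand break and re-ligation. A known topo II-active reference agent served as positive control.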

On to `COc1ccc2[nH]c3c(c(C)c4c(NCCCNCCCN)nccc4[n+]3C)c2c1`, for which, in the assay with HCT-116, the IC50 – broadly, the midpoint of a concentration-inhibition curve – was determined as 2000 nM.
In the assay with NIH3T3, `COc1ccc2[nH]c3nc4ccnc(NCCCNCCCN)c4c(C)c3c2c1` gave an IC50 of 1000 nM. This counts as single-digit micromolar.
As for `CC[n+]1c2ccnc(NCCCNCCCNc3nccc4c3c(C)c3c5cc(OC)ccc5[nH]c3[n+]4CC)c2c(C)c2c3cc(OC)ccc3[nH]c21`, the IC50 with HCT-116 came out at 300 nM.
With `COc1ccc2[nH]c3nc4ccnc(NCCCN(C)CCCN)c4c(C)c3c2c1`, the outcome in the assay filed under Homo sapiens was Active. Further, the IC50 was 300 nM with HCT-116 and 600 nM in the assay with NIH3T3.
In the assay on HCT-116, `CC[n+]1c2ccnc(O)c2c(C)c2c3cc(OC)ccc3[nH]c21` showed an IC50 of 3000 nM.
The same measure, in the same setting: to `COc1ccc2[nH]c3c(c(C)c4c(NCCCN5CCN(CCCN)CC5)nccc4[n+]3C)c2c1` belongs over 10000 nM.
Consider `Cc1c2ccncc2c(C)c2c1[nH]c1ccccc12` [ELLIPTECINE], for which the result in the assay filed under Homo sapiens was Active. In addition, the IC50 with HCT-116 is 300 nM; in the assay with NIH3T3, 3 nM.
As to `COc1ccc2[nH]c3c(C)c4ccnc(NCCCN(C)CCCN)c4c(C)c3c2c1`, the IC50 in the assay on HCT-116 is 70 nM; in the assay with NIH3T3 it was 20 nM.
On to `CC[n+]1c2ccnc(NCCCNCCCN)c2c(C)c2c3cc(OC)ccc3[nH]c21`, for which the IC50 in the assay with HCT-116 was determined as 400 nM.
As for `COc1ccc2[nH]c3nc4ccnc(Cl)c4c(C)c3c2c1`, the IC50 in the assay with HCT-116 and with NIH3T3 was over 1000 nM throughout.
On to `COc1ccc2[nH]c3c(c(C)c4c(O)nccc4[n+]3C)c2c1`, for which the IC50 with HCT-116 worked out at 200 nM.
